Activity calls are given as the source filed them. The calls are words filed in the database; no cut-off is given here.
How the values were obtained:
L6 [1] = experiment: Antiapoptotic activity in rat L6 cells assessed as suppression of 23.5 mM D-glucose-induced JNK-46 phosphorylation at 2 mM after 30 mins by Western blot analysis; format: functional, cell-based
L6 [2] = experiment: Antiapoptotic activity in rat L6 cells assessed as suppression of 23.5 mM D-glucose-induced JNK-54 phosphorylation at 2 mM after 30 mins by Western blot analysis; format: functional, cell-based
L6 [3] = experiment: Antioxidant activity in rat L6 cells assessed as trolox equivalents of ABTS free radical scavenging activity at 2 mM after 2 hrs by ELISA reader analysis in presence of 23.5 mM D-glucose; format: functional, cell-based
How it was run: (§1)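 L6 myotubes in αMEM with 2% FCS and 5.5 or 23.5 mM glucose were treated with peptide (25 μM, 12 h) or ALA (2 mM, 2 h), vehicle 0.1% DMSO. Cells were lysed (Tris pH 7.5, NaCl, NP-40) through three freeze-thaw cycles and centrifuged. Lysates were assayed for metmyoglobin/H2O2-driven ABTS•+ formation. Results are Trolox equivalents per mg protein from a Trolox standard curve, with protein by Bradford.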

L6 [4] = experiment: Cytoprotective activity in rat L6 cells assessed as increase in glucose oxidase-reduced cell survival at 2 mM incubated for 30 mins prior to glucose oxidase challenge measured after 5 hrs by MTT assay in presence of 23.5 mM D-glucose; format: functional, cell-based
How it was run: (§2)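 L6 myotubes were kept 7 days in 23.5 mM glucose. They were pretreated with peptide (25 μM, 12 h) or ALA (2 mM, 30 min), vehicle 0.1% DMSO, at 37 °C. Glucose oxidase (50 mU mL−1) was then added for 5 h to generate H2O2. Viability was read by MTT.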

L6 [5] = experiment: Effect on total GLUT4 level in rat L6 cells at 2 mM after 30 mins by Western blotting analysis; format: functional, cell-based
L6 [6] = experiment: Effect on total GLUT1 level in rat L6 cells at 2 mM after 30 mins by Western blotting analysis; format: functional, cell-based
L6 [7] = experiment: Effect on human myc epitope-tagged total GLUT4 level overexpressed in rat L6 cells at 2 mM after 30 mins by Western blotting analysis; format: functional, cell-based
How it was run: (§3)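 Whole-cell lysates of GLUT1myc- or GLUT4myc-overexpressing L6 myotubes were made after the same treatments as in the surface assay. Western blots were run for total transporter content.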

L6 [8] = experiment: Effect on human myc epitope-tagged total GLUT1 level overexpressed in rat L6 cells at 2 mM after 30 mins by Western blotting analysis; format: functional, cell-based; how it was run: as §3
[9] = biological target: T1, Solute carrier family 2, facilitated glucose transporter member 1 (Homo sapiens) (UniProt P11166); experiment: Induction of human myc epitope-tagged GLUT1 translocation to plasma membrane overexpressed in rat L6 cells at 2 mM after 30 mins by immunocolorimetric analysis in presence of 23.5 mM D-glucose; format: cell-based
T1 sequence (whole entry): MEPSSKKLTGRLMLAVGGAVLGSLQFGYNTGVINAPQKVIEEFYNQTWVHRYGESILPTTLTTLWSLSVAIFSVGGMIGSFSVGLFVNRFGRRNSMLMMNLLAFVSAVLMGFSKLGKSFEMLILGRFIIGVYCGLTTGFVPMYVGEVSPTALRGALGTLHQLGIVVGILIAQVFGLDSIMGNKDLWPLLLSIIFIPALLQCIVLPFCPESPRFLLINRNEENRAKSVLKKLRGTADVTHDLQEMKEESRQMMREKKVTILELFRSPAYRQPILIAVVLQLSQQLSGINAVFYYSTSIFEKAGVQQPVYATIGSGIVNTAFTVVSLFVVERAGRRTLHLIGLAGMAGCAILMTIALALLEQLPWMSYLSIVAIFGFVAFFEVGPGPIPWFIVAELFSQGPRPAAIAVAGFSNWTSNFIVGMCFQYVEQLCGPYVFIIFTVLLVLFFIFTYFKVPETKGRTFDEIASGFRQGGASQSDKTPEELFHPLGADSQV
How it was run: (§4)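 L6 myotubes overexpressing GLUT1myc or GLUT4myc were held 9 h in serum-free αMEM with 0.5% BSA and 23.5 mM glucose. They received peptide (25 μM) or 0.1% DMSO over the last 8 h, and insulin (100 nM) or ALA (2 mM) over the last 30 min. Live cells were labelled with anti-c-Myc (1:200) and fixed in 3% formaldehyde. HRP anti-rabbit IgG (1:2000) and OPD were added, and absorbance was read at 492 nm.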

L6 [10] = experiment: Antihyperglycemic activity in rat L6 cells assessed as increase in [3H]dGlc uptake at 25 uM after 30 mins by liquid scintillation counting analysis; format: functional, cell-based
L6 [11] = experiment: Antihyperglycemic activity in rat L6 cells assessed as increase in [3H]dGlc uptake at 2 mM after 30 mins by liquid scintillation counting analysis; format: functional, cell-based
How it was run: (§5)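 Differentiated L6 myotubes were preincubated 24 h in αMEM with 2% FCS and 5.5 or 23.5 mM D-glucose, then switched to FCS-free medium with 0.5% BSA 4 h before the assay. Peptide was given for 12 h or ALA for 30 min, vehicle 0.1% DMSO. After PBS rinses, cells took up 0.1 mM dGlc plus [3H]dGlc (1.3 μCi mL−1) for 5 min at room temperature. Cells were lysed in 0.1% SDS and counted by scintillation. Uptake is expressed as % of the DMSO basal rate.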

[12] = Antioxidant activity assessed as inhibition of H2O2-induced ROS production by DCFH assay; format: functional
How it was run: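 DCFH oxidation assay: H2O2 (0.5 mM) was incubated with DCFH with or without the test agent, and the DCF formed was read fluorometrically. Free His and Trolox served as controls.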

[13] = Induction of self-assembly of the compound in phosphate buffer at 100 uM after 2 days by uranyl acetate staining-based TEM analysis; format: physicochemical; conditions: 48 h
How it was run: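 Peptide (100 μM) was aged 2 days in phosphate buffer and negatively stained 30 s with 2% uranyl acetate. Nanotube formation was examined by TEM at 120 kV.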

[14] = Drug degradation in H2O2 solution at 2.7 mM after 1 month by HPLC/MS/NMR analysis in presence of Fe2+; format: physicochemical; conditions: H2O2 solution with Fe2+; read-out: Drug degradation
[15] = Antioxidant activity assessed as inhibition of H2O2-induced hydroxyl radical formation by EPR spectroscopic analysis in presence of Fe2+; format: functional
How it was run: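 Hydroxyl radicals came from a Fenton reaction: H2O2 (10 mM), FeSO4·7H2O (10 mM) and DMPO spin trap (40 mM), with peptide at 1−1000 μM. Samples were diluted in 15 mM phosphate buffer, pH 7.4, and read immediately by EPR. The spin-adduct signal was integrated.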

L6 [16] = experiment: Antiapoptotic activity in rat L6 cells assessed as suppression of 23.5 mM D-glucose-induced JNK-46 phosphorylation at 25 uM after 8 hrs by Western blot analysis; format: functional, cell-based
How it was run: (§6)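 L6 myotubes held 7 days in 23.5 mM glucose medium, then exposed to peptide for 8 h or ALA for 3 h. Whole-cell lysates were made in ice-cold lysis buffer, and 5−60 μg protein was run on 10−12% SDS-PAGE. Blots were probed for total and phosphorylated JNK (p-54, p-46) and α-tubulin. Band densities were normalized to total JNK. Two-tailed Student's t test.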

L6 [17] = experiment: Antiapoptotic activity in rat L6 cells assessed as suppression of 23.5 mM D-glucose-induced JNK-54 phosphorylation at 25 uM after 8 hrs by Western blot analysis; format: functional, cell-based; how it was run: as §6
L6 [18] = experiment: Antioxidant activity in rat L6 cells assessed as trolox equivalents of ABTS free radical scavenging activity at 25 uM after 12 hrs by ELISA reader analysis in presence of 23.5 mM D-glucose; format: functional, cell-based; how it was run: as §1
L6 [19] = experiment: Cytoprotective activity in rat L6 cells assessed as increase in glucose oxidase-reduced cell survival at 25 uM incubated for 12 hrs prior to glucose oxidase challenge measured after 5 hrs by MTT assay in presence of 23.5 mM D-glucose; format: functional, cell-based; how it was run: as §2
L6 [20] = experiment: Effect on total GLUT4 level in rat L6 cells at 25 uM after 8 hrs by Western blotting analysis; format: functional, cell-based
L6 [21] = experiment: Effect on total GLUT1 level in rat L6 cells at 25 uM after 8 hrs by Western blotting analysis; format: functional, cell-based
L6 [22] = experiment: Effect on human myc epitope-tagged total GLUT4 level overexpressed in rat L6 cells at 25 uM after 8 hrs by Western blotting analysis; format: functional, cell-based; how it was run: as §3
L6 [23] = experiment: Effect on human myc epitope-tagged total GLUT1 level overexpressed in rat L6 cells at 25 uM after 8 hrs by Western blotting analysis; format: functional, cell-based; how it was run: as §3
[24] = biological target: T2, Solute carrier family 2, facilitated glucose transporter member 4 (Homo sapiens) (UniProt P14672); experiment: Induction of human myc epitope-tagged GLUT4 translocation to plasma membrane overexpressed in rat L6 cells at 25 uM after 8 hrs by immunocolorimetric analysis in presence of 23.5 mM D-glucose relative to insulin; format: cell-based; how it was run: as §4
T2 sequence (whole entry): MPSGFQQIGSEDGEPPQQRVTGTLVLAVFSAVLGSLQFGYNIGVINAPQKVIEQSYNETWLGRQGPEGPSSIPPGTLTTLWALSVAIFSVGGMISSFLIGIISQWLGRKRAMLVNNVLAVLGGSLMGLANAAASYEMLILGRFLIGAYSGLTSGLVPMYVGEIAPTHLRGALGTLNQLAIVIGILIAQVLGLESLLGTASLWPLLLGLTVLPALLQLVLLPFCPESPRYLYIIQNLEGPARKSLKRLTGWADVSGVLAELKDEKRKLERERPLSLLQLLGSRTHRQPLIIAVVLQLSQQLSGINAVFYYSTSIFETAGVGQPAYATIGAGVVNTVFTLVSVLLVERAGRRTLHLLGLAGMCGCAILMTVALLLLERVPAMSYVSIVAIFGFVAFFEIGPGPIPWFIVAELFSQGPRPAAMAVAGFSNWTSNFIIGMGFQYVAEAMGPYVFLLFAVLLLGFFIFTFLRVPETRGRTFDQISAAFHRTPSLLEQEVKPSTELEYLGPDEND

[25] = biological target: T1, Solute carrier family 2, facilitated glucose transporter member 1 (Homo sapiens); experiment: Induction of human myc epitope-tagged GLUT1 translocation to plasma membrane overexpressed in rat L6 cells at 25 uM after 8 hrs by immunocolorimetric analysis in presence of 23.5 mM D-glucose; format: cell-based; how it was run: as §4
L6 [26] = experiment: Antihyperglycemic activity in rat L6 cells assessed as increase in [3H]dGlc uptake at 25 uM after 6 to 12 hrs by liquid scintillation counting analysis; format: functional, cell-based
L6 [27] = experiment: Potency index, ratio of compound activity to ALA activity for increase in [3H]dGlc uptake in rat L6 cells; format: functional
How it was run: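 L6 myotubes (differentiated in αMEM, 2% FCS) preincubated 24 h in 23.5 mM D-glucose, then 4 h serum-free with 0.5% BSA. Peptide at increasing concentrations for 12 h, or ALA 2 mM for 30 min; vehicle 0.1% DMSO. Uptake: 0.1 mM dGlc plus [3H]dGlc 1.3 μCi/mL in PBS pH 7.4, 5 min RT; SDS lysis, scintillation counting, % of vehicle basal. Ratio compares concentrations giving similar uptake.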

L6 [28] = experiment: Antihyperglycemic activity in rat L6 cells assessed as increase in [3H]dGlc uptake at 5 uM after 12 hrs by liquid scintillation counting analysis; format: functional, cell-based; how it was run: as §5
L6 [29] = experiment: Antihyperglycemic activity in rat L6 cells assessed as increase in [3H]dGlc uptake after 12 hrs by liquid scintillation counting analysis; format: functional, cell-based; how it was run: as §5
[30] = Antioxidant activity assessed as inhibition of H2O2-induced hydroxyl radical formation by EPR spectroscopic analysis in absence of Fe2+; format: functional
[31] = Potency index, ratio of Histidine EC50 to compound EC50 for inhibition of H2O2-induced ROS production; format: functional

O=C(O)CCCCC1CCSS1 (configuration not stated)
Activity (L6 [1]): Active
Activity (L6 [2]): Active
Activity (L6 [3]): Active
Activity (L6 [4]): Active
Activity (L6 [5]): inactive
Activity (L6 [6]): inactive
Activity (L6 [7]): inactive
Activity (L6 [8]): inactive
Activity [9]: Active
Activity (L6 [10]): inactive
Activity (L6 [11]): Active

Cc1c(C)c2c(c(C)c1O)CCC(C)(C(=O)O)O2 (configuration not stated) [TROLOX]
EC50 [12]: 0.35 µM

NCCCC[C@H]1NC(=O)[C@H](Cc2c[nH]cn2)NC(=O)[C@@H](Cc2c[nH]cn2)NC(=O)[C@H](Cc2c[nH]cn2)NC(=O)[C@@H](Cc2c[nH]cn2)NC(=O)[C@H](Cc2c[nH]c3ccccc23)NC(=O)[C@@H](Cc2c[nH]c3ccccc23)NC(=O)[C@H](Cc2c[nH]cn2)NC1=O
Activity [13]: Active
degraded at 730.5 h [14]: < 5%
EC50 [15]: 3 µM
EC50 [12]: 0.4 µM

NCCCC[C@H]1NC(=O)[C@H](Cc2c[nH]cn2)NC(=O)[C@@H](Cc2c[nH]c3ccccc23)NC(=O)[C@H](Cc2c[nH]c3ccccc23)NC(=O)[C@@H](Cc2c[nH]cn2)NC(=O)[C@H](Cc2c[nH]cn2)NC(=O)[C@@H](Cc2c[nH]cn2)NC(=O)[C@H](Cc2c[nH]cn2)NC1=O
Activity (L6 [16]): Active
Activity (L6 [17]): Active
Activity (L6 [18]): Active
Activity (L6 [19]): Active
Activity (L6 [20]): inactive
Activity (L6 [21]): inactive
Activity (L6 [22]): inactive
Activity (L6 [23]): inactive
Activity [24]: 60%
Activity [25]: Active
Activity (L6 [26]): Active
Ratio (L6 [27]): 80
Activity (L6 [28]): Active
Activity (L6 [29]): Dose-dependent effect
inhibition [30]: Active
inhibition [15]: Dose-dependent effect
Ratio EC50 [31]: 15

NCCCC[C@H]1NC(=O)[C@H](Cc2c[nH]cn2)NC(=O)[C@@H](Cc2c[nH]c3ccccc23)NC(=O)[C@H](Cc2c[nH]c3ccccc23)NC(=O)[C@@H](Cc2c[nH]cn2)NC(=O)[C@H](Cc2c[nH]cn2)NC(=O)[C@@H](Cc2c[nH]cn2)NC(=O)[C@H](CO)NC1=O
Ratio EC50 [31]: 30
EC50 [12]: 0.2 µM

N[C@@H](Cc1c[nH]cn1)C(=O)O [HISTIDINE]
EC50 [15]: 100 µM
EC50 [12]: 6 µM

Reference: ChEMBL document CHEMBL2439985, “Multifunctional cyclic D,L-α-peptide architectures stimulate non-insulin dependent glucose uptake in skeletal muscle cells and protect them against oxidative stress” (J Med Chem, 2013)
